# Rtt109 HAT inh = C. albicans Rtt109 histone acetyltransferase inhibition; purified Rtt109/Vps75, ThioGlo CoA-SH fluorescence, 4 h; inhibition, % at 34.9 µM; 0.16% of 330,000 active;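 active means inhibition of at least 50% in every replicate; inconclusive means best replicate reaches 50% inhibition but some replicates fall short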
# S100A4 MyoIIA = blocks human S100A4 binding to myosin IIA peptide | P26447 | S100A4/TAMRA-MyoIIA peptide fluorescence polarization | inhibition, % at 10.7 µM | 0.14% of 360,000 active | AID 652163;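 active means mean inhibition of at least 70% across replicates, with every replicate also reaching that level; inconclusive means mean inhibition reaches 70% but some replicates fall short; inactive means mean inhibition below 70%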
# Target sequence (P26447 whole entry, looked up): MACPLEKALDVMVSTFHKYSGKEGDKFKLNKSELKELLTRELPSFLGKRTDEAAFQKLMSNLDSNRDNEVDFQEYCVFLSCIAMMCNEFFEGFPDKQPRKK
#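 Test system: S100A4 monomer protein. Medium: HEPES buffer with Ca2+, pH 7.2. Reagent: fluorescent myosin IIA peptide, 5 nM. Compound dosing: single-point compound testing. Timing: 5 min between mix addition and reading. Benchmarks: DMSO neutral and TFP positive wells.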
# ERAP1 inh = ERAP1 (human) enzyme inhibition | inhibition, % at 10.7 µM | recombinant ERAP1, Leu-AMC fluorescence, 60 min | AID 652197 | Q9NZ08 | 0.15% of 340,000 active;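 active means mean replicate inhibition of at least 30%, or all replicates individually reaching that 30% level; inactive means mean below 30% and not every replicate reaching it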;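 further: 0% = neutral control wells and 100% = L-leucinethiol positive control wells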
# MLL AF4-AF9 inh = MLL-AF4/AF9 protein interaction inhibition | P42568 | AlphaScreen, biotin-AF4 peptide binding to FLAG-AF9 | inhibition, % at 10 µM | 0.47% of 350,000 active;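 active means every replicate reaching a set inhibition limit, whatever the replicate mean, cut at about 25% in these data; inconclusive means mean inhibition reaches that limit but some replicates miss it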;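 further: 0% = plate neutral control median and 100% = total signal loss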
# Target sequence (P42568 whole entry, looked up): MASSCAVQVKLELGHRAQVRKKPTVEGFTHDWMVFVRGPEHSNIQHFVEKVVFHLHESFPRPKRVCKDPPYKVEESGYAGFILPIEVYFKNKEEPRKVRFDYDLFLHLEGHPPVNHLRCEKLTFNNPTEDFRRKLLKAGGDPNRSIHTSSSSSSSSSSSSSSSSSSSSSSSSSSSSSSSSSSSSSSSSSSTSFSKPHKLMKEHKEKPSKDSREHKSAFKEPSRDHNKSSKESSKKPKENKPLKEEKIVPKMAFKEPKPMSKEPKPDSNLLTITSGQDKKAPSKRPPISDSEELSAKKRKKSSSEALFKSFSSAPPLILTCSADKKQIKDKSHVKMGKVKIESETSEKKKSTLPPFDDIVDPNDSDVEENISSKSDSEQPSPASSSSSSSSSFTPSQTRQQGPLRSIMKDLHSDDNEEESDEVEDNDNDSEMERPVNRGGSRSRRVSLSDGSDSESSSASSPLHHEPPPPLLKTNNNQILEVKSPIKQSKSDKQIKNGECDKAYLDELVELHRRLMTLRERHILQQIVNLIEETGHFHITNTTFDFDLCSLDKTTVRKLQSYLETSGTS
# miR-122 sensor = inhibitors of miR-122 in Huh7 cells | Huh7 miR-122 Renilla luciferase sensor, 48 h; neutral wells = 0, positive control = 100 | activation (reporter increase), % at 12.5 µM | 0.3% of 340,000 active | AID 602342;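 active means mean replicate activation score at least 90 and every replicate individually at or above 90; inconclusive means only one of the two criteria met; inactive means neither criterion met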;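 further: higher luciferase means less miR-122 activity so hits act as miR-122 inhibitors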
# Alpha interfer = AlphaScreen signal interference counter-screen hit | signal luminescence | shares compounds with MLL AF4-AF9 inh | AID 720494 | 45% of 530 active | AC50, µM (doses to about 12 µM), for inactives: top-dose activity change, negative = inhibition; cut-off not given, nearly all actives have AC50 up to about 14 µM
# * hit, by the source's call; ? = inconclusive; . = no result given; ! = a repeat was not active; [ ] = remark or other dose. Compounds with a hit are over-represented: about 0.86% of the library has one in this group of screens.
SMILES,Rtt109 HAT inh,S100A4 MyoIIA,ERAP1 inh,MLL AF4-AF9 inh,miR-122 sensor,Alpha interfer
O=C(N/N=C/c1cc(Cl)cc([N+](=O)[O-])c1O)c1cccc(S(=O)(=O)N2CCOCC2)c1,-6,-4,0,36*,-9,12µM*
Cc1ccc(N2C(S)=C(C#N)C(=O)NC23CCCCC3)cc1,-4,.,.,.,0,.
O=C(CN1CCCCC1)Nc1ccc(N2CCCCCC2)cc1,3,3,.,31*,.,.
O=C(C[C@H]1C=C[C@@H](NC(=O)CC2CC2)[C@H](CO)O1)NCc1ccccc1,.,19,0,-3,.,.
C[C@H](O)C#Cc1ccc2c(c1)O[C@@H](CN(C)CC1CC1)[C@H](C)CN([C@@H](C)CO)S2(=O)=O,.,.,.,.,-5[16.7 µM],.
CC1CCC2(CC1)NC(=S)N(C(C)(C)C)N2 (stereo unspecified),21,-2,-4,-1,-2,.
CCOc1cc(/C=N/N=C(N)N)ccc1OCc1ccc(Cl)cc1,44,-4,-20,27*,-5,-27%
Cc1noc(C)c1NC(=O)Nc1cccc2c1O[C@@H](CN(C)Cc1ccc(-c3ccccc3)cc1)[C@H](C)CN([C@@H](C)CO)C2=O,.,-33,-2,0,-11[16.7 µM],.
CCN(CC)c1ccc(/C=C/c2ccc3ccc(OC)cc3[n+]2CC)cc1,-8,100*,2,59*,-25,5.2µM*
Cc1ccc(C23OCCN2CCn2nc4ccccc4c23)cc1 (stereo unspecified),-101,-5,.,-7,-2,.
Cc1ccc(CCNC(=O)CCNS(=O)(=O)c2ccc3c(c2)c(=O)n(C)c(=O)n3C)cc1,6,.,.,.,-3,.
CNC[C@H]1Oc2cc(-c3cncnc3)ccc2S(=O)(=O)N([C@H](C)CO)C[C@@H]1C,.,-14,-3,2,1[16.7 µM],.
Cc1ccnc(Nc2nc(-c3ccc(O)cc3)cs2)c1,21,4,-3,5,-12,.
Oc1c(C(c2ccccc2Cl)N2CCCC2)ccc2cccnc12 (stereo unspecified),8,-5,3,91*,-11,2.1µM*
COC(=O)C1=C(C)NC(C)=C(C(=O)OCC(C)C)C1c1ccccc1[N+](=O)[O-] (stereo unspecified),1,-3,-2,38*,3,11µM*
COc1ccc(C(CCNCc2ccc(N(C)C)cc2)C(C)C)cc1 (stereo unspecified),3,-2,-4,41*,.,11µM*
O=S(=O)(c1ccc(Cl)cc1)N1CCN(c2ncccn2)CC1,64*,1,-1,-6,.,.
CCc1cnc(N2[C@H](C#N)[C@@H](c3ccc(C#CC(C)C)cc3)[C@@H]2CO)s1,.,-9,-4,7,.,.
COc1ccc(C2CC(=O)Oc3c(C(CCN4CCCC(C)C4)c4ccc(N(C)C)cc4)c(OC)cc(OC)c32)cc1 (stereo unspecified),16,-2,1,44*,6,1.8µM*
COc1cc(C2CC(=O)Oc3c(C(CCN4CCOCC4)c4ccc(N(C)C)cc4)c(OC)cc(OC)c32)cc(OC)c1OC (stereo unspecified),18,-1,4,40*,-3,11µM*
COc1cccc(CNc2ccc3[nH]c(=O)[nH]c3c2)c1OCc1ccccc1F,-6,-2,1,41*,-11,-20%
COc1ccccc1Nc1c2c(nc3ccc(N)cc13)CCCC2,4,-3,3,61*,.,-21%
CC(C)(C)OC(=O)N1CCCN(C(c2ccnc3ccccc23)c2nnnn2-c2ccc3c(c2)OCCO3)CC1 (stereo unspecified),.,0,3,36*,.,-22%
CN(C)c1ccc(C=c2c3ccccc3n3c2cc(-c2ccccc2)[n+]3C)cc1,2,34,12,43*,.,4.4µM*
CN(C(=O)c1ccc(NC(=O)Cc2ccc(NC(=O)C3CCN(C(=O)c4ccccc4)CC3)cc2)cc1)C1CC1,8,3,1,38*,-4,-15%
SMILES,Rtt109 HAT inh,S100A4 MyoIIA,ERAP1 inh,MLL AF4-AF9 inh,miR-122 sensor,Alpha interfer
O=C(NNC(=S)NC(=O)c1ccccc1Cl)c1cccc([N+](=O)[O-])c1,3,0,3,-14,4,.
O=C(Cc1cccnc1)N1CC(=O)N2[C@H](C1)[C@H](c1ccc(C3=CCCC3)cc1)[C@@H]2CO,.,6,0,37*,.,-19%
O=C(C[C@H]1CC[C@@H]2[C@H](COC[C@@H](O)CN2C(=O)Nc2cc(Cl)cc(Cl)c2)O1)NCC1CCCCC1,.,1,0,-1,-12[16.7 µM],.
COc1cc(/C=N/N=C(N)N)ccc1OCc1ccc(Cl)cc1,?,0,-157,27*,.,-26%
CCC(=O)N(C)C[C@@H]1Oc2cc(-c3ccc(OC)cc3)ccc2S(=O)(=O)N([C@H](C)CO)C[C@@H]1C,.,-6,0,1,4[16.7 µM],.
C[C@H](CO)N1C[C@H](C)[C@@H](CN(C)S(=O)(=O)c2ccccc2)OCCCC[C@H](C)Oc2ccc(NS(=O)(=O)c3ccccc3)cc2C1=O,.,-5,1,3,8[16.7 µM],.
COc1ccc2c3c([nH]c2c1)[C@@H](CO)N(C(=O)Nc1ccc(F)cc1)CC31CN(Cc2ccc(F)cc2)C1,.,-1,0,4,.,.
O=C1CN(S(=O)(=O)Cc2ccccc2)C[C@@H]2[C@H](c3ccc(C#Cc4ccccc4)cc3)[C@@H](CO)N12,.,9,-2,2,.,.
CCN1CCN(c2nc3c(C)cccn3c(=O)c2/C=C(\C#N)S(=O)(=O)c2ccc(C)cc2)CC1,30,.,.,.,-5,.
COc1ccc2c3c([nH]c2c1)[C@@H](CO)N(C)CC31CN(S(=O)(=O)c2ccc(C)cc2)C1,.,-15,1,7,.,.
Nc1ccccc1Nc1cc(-c2ccccc2)nn1-c1cccc(Cl)c1,4,2,0,31*,.,-24%
C[C@@H]1CCCCO[C@@H](CN(C)S(=O)(=O)c2ccc(F)cc2)[C@@H](C)CN([C@H](C)CO)C(=O)c2cc(NC(=O)CCC(F)(F)F)ccc2O1,.,5,-2,-18,3[16.7 µM],.
CO[C@@H](CN(C)C(=O)c1ccc2c(c1)OCO2)[C@@H](C)CN([C@@H](C)CO)S(=O)(=O)c1ccc(C)cc1,.,3,1,0,.,.
Clc1ccc(Nc2ncnc3ccc(Br)cc23)cc1,3,.,.,.,11,.
Oc1cc(NCCN2CCOCC2)cc2cccnc12,4,11,0,27*,1,12µM*
COCC(=O)Nc1ccc2c(c1)C(=O)N(C)C[C@@H](OC)[C@H](C)CN(Cc1ccncc1)[C@@H](C)CO2,.,6,-2,-2,9[16.7 µM],.
Cc1ccc(S(=O)(=O)Nc2ccc3c(c2)C(=O)N([C@@H](C)CO)C[C@@H](C)[C@@H](CN(C)C(=O)C2CCCCC2)OCCCC[C@@H](C)O3)cc1,.,-1,-2,-1,-6[16.7 µM],.
CCN1C(=NCC2CC2)N[C@@H](c2ccccc2)C(C(=O)OC)=C1C,2,-5,3,-20,-2,.
COc1ccccc1C(CCNCc1ccc(N(C)C)cc1)c1ccc(OC(C)C)cc1 (stereo unspecified),0,-7,1,74*,.,2.9µM*
CC(C)CNC1CS(=O)(=O)CC1O (stereo unspecified),-9,1,-2,6,-4,.

# Assay outcomes as filed in PubChem.
